Rows were chosen to be rich in hits. Some 11% of all compounds tested hit in one or more screens of this group.
WT yeast gro inh: growth inhibition of WT yeast, mitochondrial fusion screen; mitochondrial fusion phenotypic screen, WT strain; inhibition, % at 10 µM; hit rate 2.1% among 190,000; AID 1362; in the data active = inhibition above about 58%; tested in S. cerevisiae
G6PDH CS: counter-screen for G6PDH assay hits: L. mesenteroides G6PDH inhibition; AID 1020; Purified L. mesenteroides G6PDH, diaphorase/resazurin coupled fluorescence, 45 min; hit rate 0.12% among 200,000; inhibition, % at 5 µM
Diaphorase act: counter-screen for diaphorase-based assays: diaphorase activators and chemical reducers; Diaphorase/resazurin coupled assay, resorufin fluorescence, 16 min; hits give high values; 1 = vehicle wells, 0 = NADH-free wells; hit rate 0.005% among 190,000; activation factor at 20 µM;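 active = diaphorase activity raised at least twofold by the compound at 20 µM; inactive = activation factor below 2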
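Measured by – red resorufin fluorescence at 544/590 nm excitation/emission · Test system – Clostridium kluyveri diaphorase, purified enzyme · Incubation – reaction time 16 min, room temperature · Buffer or medium – 50 mM HEPES pH 7.4 with 4.542 mM MgCl2, 0.005% Tween 20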
Diaphorase inh: diaphorase inhibition or chemical oxidation counter-screen | diaphorase resazurin-to-resorufin fluorescence, NADH, 16 min; bacterial (C. kluyveri) enzyme, not human | inhibition, % at 20 µM | hit rate 0.69% among 190,000;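 active = primary screen inhibition at 20 µM above a set limit, cut at about 50% in these data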
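System: Bacterial diaphorase enzyme (C. kluyveri) | Incubation: 16-min room-temperature incubation before reading | Benchmarks: No-NADH positive control and DMSO neutral control | Measured by: Resorufin fluorescence 544/590 nm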
Lmaj promast: reduces viability of Leishmania major promastigotes. resazurin fluorescence viability. inhibition, % at 10 µM. hit rate 9% among 200,000. AID 1063;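 also: promastigotes grown with compound for 44 hours at 28 °C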
Each line names hits and unclear results; the compound was inactive in the other large screens. Rule as the data show it, unless noted: active = inhibition above about 50%; inactive = the rest.

O=C(CCC1CCCCC1)Nc1ccc(C(=O)c2ccncc2)cc1	none
O=[N+]([O-])c1cc(S(=O)(=O)C(F)(F)F)ccc1Sc1nc2ccccc2s1	Lmaj promast 101
S=c1[nH]c(-c2ccc(Cl)cc2)cs1	WT yeast gro inh 65, Lmaj promast 67
CSCCC(NC(=O)c1ccc([N+](=O)[O-])cc1Cl)C(=O)OCC(=O)C12CC3CC(CC(C3)C1)C2 (centres undefined)	Lmaj promast 99
O=C(CSc1nc(-c2ccc(F)cc2)nc2c1Cc1ccccc1O2)Nc1cccc(C(=O)O)c1	Diaphorase inh 61
CC(C)c1nc2oc3c(NCC4CCCO4)ncnc3c2c2c1COC(C)(C)C2 (centres undefined)	Diaphorase inh 90
CCOc1ccccc1CN1C(=O)c2ccccc2C1C(=O)NC(C)CC (centres undefined)	Lmaj promast 84
Cc1ccccc1C(=O)NNC(=O)c1cc(N)cc([N+](=O)[O-])c1	none
Cn1c(=O)c2c(ncn2CC(=O)N2CCN(c3ccc(F)cc3)CC2)n(C)c1=O	none
Cc1ccc(Nc2nc(-c3c(C)nc4ncccn34)cs2)cc1	Lmaj promast 60
COc1cc(NC(=O)CN(C)S(=O)(=O)c2ccc(C)cc2)cc(OC)c1	none
O=C(O)CN1CCCCCC1=O	none
CCOc1ccc(-n2cc(C(=O)Nc3cccc(OC)c3)c3cc(OC)c(OC)cc3c2=O)cc1	Lmaj promast 66
CCOC(CNC(=O)c1ccc2c(c1)ncn2-c1ccc(F)c(F)c1)OCC	none
CCN(CC)c1ccc(C=Nc2ccc(C)cc2C)c(O)c1	none
CC(=O)c1ccc(NC(=S)N2CC(C)CC(C)C2)cc1 (centres undefined)	none
COc1ccc(S(=O)(=O)Nc2ccccc2C(=O)OC2CCCN(C)C2)cc1OC (centres undefined)	Lmaj promast 100.0
O=c1cc(C(F)(F)F)[nH]c2c(C(F)(F)F)cccc12	WT yeast gro inh 78
COc1ccc(S(=O)(=O)N[C@@H](C)C(=O)OCC(=O)Nc2cc3oc4ccccc4c3cc2OC)cc1	none
O=C(CC1S/C(=N/N=C/c2ccco2)NC1=O)Nc1cccc(Cl)c1Cl (centres undefined)	none
CCN(CC)S(=O)(=O)c1ccc(Nc2nc3ccccc3n3nnnc23)cc1	Lmaj promast 67.4
CC(=O)N1CCCc2cc(S(=O)(=O)N3CCC(C)CC3)ccc21	none
Clc1ccc(SCc2cn3ccccc3n2)cc1	none
Cc1cc(C)nc(Sc2nc(C)nc3c2oc2ccccc23)n1	Lmaj promast 71.8
C/C(=N\NC(=O)C1COc2ccccc2O1)c1ccc(C)o1 (centres undefined)	none
Cc1ccc(C2CC(c3cccs3)=NN2C(=O)CSc2nc3ccccc3o2)cc1 (centres undefined)	none
CCN(CC)S(=O)(=O)c1ccc(N2CCOCC2)c(NC(=O)C23CC4CC(CC(Cl)(C4)C2)C3)c1	Lmaj promast 56
O=C(Nc1ccc(F)cc1)NC1(C(=O)NCc2ccc3c(c2)OCO3)CCCCC1	Lmaj promast 91
CC(C)N1C/C(=C/c2ccsc2)C(=O)/C(=C/c2ccsc2)C1	Lmaj promast 100.5
COc1ccccc1-c1nnc(NC(=O)c2ccc(S(=O)(=O)N(C)Cc3ccccc3)cc2)o1	Lmaj promast 97
CCCCCn1c(N2CCN(Cc3ccccc3)CC2)nc2c1c(=O)[nH]c(=O)n2C	Lmaj promast 100
C/C(=N\OCc1ccccc1)c1c(O)cc(C(C)C)n(-c2ccccc2)c1=O	none
COc1cccc(CN2CCN(C3CCN(c4ccccc4C)CC3)CC2CCO)c1 (centres undefined)	Lmaj promast 92
Cc1cc(/C=N/NC(=O)Cn2c3ccccc3c(=O)c3ccccc32)c(C)n1-c1ccc(Cl)cc1	none
OC(CNCc1ccccc1F)(c1ccc(F)cc1)c1ccc(F)cc1	none
O=C1C(N2CCOCC2)=C(n2nnc3ccccc32)C(=O)c2ccccc21	G6PDH CS 60.7, Lmaj promast 100.2
CNC(=O)C1Cc2ccccc2CN1S(=O)(=O)c1cccs1 (centres undefined)	Lmaj promast 68
O=C(NNC(=S)NC(=O)c1cccs1)c1ccc(NC(=O)c2ccccc2)cc1	Lmaj promast 99.2
S=C(NCCN1CCOCC1)Nc1ccc(Cl)c(Cl)c1	Lmaj promast 55
CCOCC(O)CSCc1ccc(Cl)cc1 (centres undefined)	none
CCOC(=O)c1cnc2c(-c3ccc(F)cc3)cnn2c1C(F)(F)F	Lmaj promast 97
Cc1cccc(C)c1NC(=O)COC(=O)c1ccc([N+](=O)[O-])o1	none
Cc1ccc(S(=O)(=O)c2nc(NCCN(C)C)sc2Cl)cc1	Lmaj promast 89
COc1ccc(CN2CCC(CO)(Cc3cccc(C(F)(F)F)c3)CC2)cc1Cn1cccn1	Lmaj promast 81
Cc1ccc(-n2c(SCC(=O)N3CCCc4ccccc43)nnc2-c2cccnc2)c(C)c1	Lmaj promast 59
CCN(CC)CCCOc1ccc(C)cc1Br	Lmaj promast 94
Cc1oc2c(c1C(=O)c1ccc(Cl)cc1)C(=O)C(=O)c1ccccc1-2	WT yeast gro inh 80, G6PDH CS 60, Diaphorase inh 60, Lmaj promast 101
CCOC(=O)c1ccc(NC(=O)Cn2ncc(Cl)c(Cl)c2=O)cc1	Lmaj promast 95.6
O=C(NCCc1nc(-c2ccccc2)cs1)c1ccc(Br)cc1	none
N#CCc1c(C#N)c(N)nc(N2CCCC(O)C2)c1C#N (centres undefined)	none
CSc1ccc(/C=N/N2CCN(Cc3ccccc3)CC2)cc1	none
COc1ccc(OC)c(NC(=O)c2ccc3c(=O)n(CCc4ccccc4)c(=S)[nH]c3c2)c1	none
CCN(CC(=O)Nc1cccc(OC)c1)c1ncnc2sc(C)c(C)c12	none
O=C(NCc1ccccc1)C1CC2CCCC(C1)C2=O (centres undefined)	none
CC(C)(C)NS(=O)(=O)c1ccc(OCC(=O)NCCC2=CCCCC2)cc1	none
C=CCn1c(SCc2cc(=O)n3cc(C)ccc3n2)nnc1-c1cccc(C)c1	Lmaj promast 52.2
CC1(C)CC(=O)C(C=Nc2ccccc2)=C(O)C1	none
COc1ccc(S(=O)(=O)NCCCCC(=O)O)cc1C(=O)O	none
O=[N+]([O-])c1ccc(/C=N/Nc2nc(N3CCCCC3)nc(N3CCCCC3)n2)cc1	Lmaj promast 54
CC(C)CC(=O)NC(NC(=S)Nc1cccc2cccnc12)C(Cl)(Cl)Cl (centres undefined)	Lmaj promast 52
COc1ccc(NC(=S)NC2CCCCCC2)c(OC)c1	WT yeast gro inh 64, Lmaj promast 77
CC(=O)Nc1ccc(Nc2cc(C)nc3c(-c4ccccc4)cnn23)cc1	Lmaj promast 88.7
CSc1nc2nccc(/C=C\c3ccccc3)n2n1	Lmaj promast 86
